This is one part of a sample in which hits are shown more often than they occur.
MDM2 E3 inh: blocks human Mdm2 ubiquitin ligase activity; Q00987; cell-based MDM2 ubiquitination luciferase reporter, 2 h; 0 = plate control, 100 = twice control, blank-subtracted; signal enhancement, % at 5 µM; actives 0.11% (n = 210,000); AID 1230;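 active means signal enhancement of 30% or more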;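 further: luminescence tracks abundance of the self-degrading MDM2-luciferase fusion protein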
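Buffer or medium: Cells held in DMEM | Assay system: Stable mammalian line carrying autodegrading MDM2–luciferase fusion reporter | Quantity: 2000 cells/well | Times: 4 h settle plus 2 h compound, 37 °C | Doses: One concentration, 5 µM, with 0.2% DMSO | Technique: Luminescence with SteadyLite reagent, 15 min at room temperature | Benchmarks: Plate controls and plate blanks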
S1P3 antagonist: blocks the human S1P3 receptor | CHO S1P3 NFAT-BLA reporter, FRET fluorescence, antagonist mode | actives 0.27% (n = 170,000) | Q99500 | AID 485 | inhibition, % at 4.98 µM;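 active means inhibition above the plate cutoff, the mean inhibition of test wells on that plate plus 3 SD, cut at about 28% in these data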;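 further: cells challenged with S1P at its EC80 of 0.8 µM; blue over green emission ratio from cleaved BLA substrate after 4 h stimulation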
Target sequence (Q99500 whole entry, looked up): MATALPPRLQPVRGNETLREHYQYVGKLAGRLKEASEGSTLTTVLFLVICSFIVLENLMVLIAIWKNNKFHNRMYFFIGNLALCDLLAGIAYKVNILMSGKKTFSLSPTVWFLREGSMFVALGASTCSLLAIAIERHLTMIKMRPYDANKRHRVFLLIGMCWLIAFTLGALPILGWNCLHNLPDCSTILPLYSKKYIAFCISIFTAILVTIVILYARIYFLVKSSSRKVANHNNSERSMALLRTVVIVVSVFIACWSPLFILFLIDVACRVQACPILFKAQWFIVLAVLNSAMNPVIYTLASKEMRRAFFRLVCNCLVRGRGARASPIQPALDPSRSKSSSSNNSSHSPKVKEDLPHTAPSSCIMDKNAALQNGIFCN
S1P4 agonist: human S1P4 receptor agonism | S1P4-expressing cell line, agonist reporter assay | activation, % at 4.98 µM | actives 0.35% (n = 220,000); in the data active means activation above about 11%
S1P4 antag: human S1P4 receptor antagonism; O95977; S1P4-expressing cells, antagonist mode, reporter read-out; actives 0.26% (n = 220,000); inhibition, % at 4.98 µM; in the data active means inhibition above about 29%
L major viab: inhibitors of Leishmania major promastigote growth | inhibition, % at 10 µM | actives 9% (n = 200,000) | Leishmania major promastigotes, resazurin fluorescence viability; in the data active means inhibition above about 50%;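 further: promastigotes grown with compound for 44 hours at 28 °C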
Hits are given with their value; i = inactive; nt = no result given.

SMILES	MDM2 E3 inh	S1P3 antagonist	S1P4 agonist	S1P4 antag	L major viab
Cc1ccc(N2C(=O)CC(Sc3ncn[nH]3)C2=O)cc1C (stereo unspecified)	i	nt	i	i	i
Cc1cccc(N=Cc2c(O)cc(C)oc2=O)c1	i	i	i	i	62
CCCCOc1ccc(C2NC(=O)NC(C)=C2C(C)=O)cc1OCC (stereo unspecified)	i	i	i	i	i
Cc1ccc(C(C(=O)NC2CCCCC2)N(Cc2ccco2)C(=O)C2COc3ccccc3O2)o1 (stereo unspecified)	i	nt	i	i	i
O=C(NCc1ccc(Cl)cc1)c1cccc(NC(=O)c2ccccc2)c1	i	i	i	i	55
CCCCCCC(=O)Nc1nc(C)c(-c2csc(Nc3ccccc3OC)n2)s1	i	nt	i	i	55
O=c1c2ccccc2nc(N/N=C/c2ccc(O)cc2)n1O	i	nt	i	i	i
Cc1ccc(S(=O)(=O)CCC(=O)N2CCN(c3ccc(Cl)cc3)CC2)cc1	i	nt	i	i	i
CCOC(=O)C(C(=O)OCC)C(C(=O)OCC)N1CCOCC1 (stereo unspecified)	i	nt	i	i	100.5
O=C(COc1ccc2ccc(=O)oc2c1)c1ccccc1	nt	i	i	i	nt
O=S(=O)(c1cccc(C(F)(F)F)c1)N1CCN(C(=S)NC2CC2)CC1	i	i	i	i	54.6
COc1ccc(-c2cc(-c3nnc(COC(=O)c4ccc(O)cc4)o3)c3ccccc3n2)cc1OC	i	i	i	i	58.6
Cc1onc(-c2ccccc2)c1C(=O)N1CCCc2ccccc21	i	i	i	i	98
CCOC(=O)C(CCCCCOc1ccccc1[N+](=O)[O-])C(=O)OCC	i	i	i	i	i
CCCCn1c(SCC(=O)Nc2ccc3c(c2)CCC3)nc2ccccc2c1=O	i	i	i	i	68.5
CCOC(=O)N1CCN(CC(O)COC(CC)c2ccccc2)CC1 (stereo unspecified)	i	i	i	i	91.5
CS(=O)(=O)c1ccc(C(=O)NCCN2C(=O)S/C(=C\c3cccnc3)C2=O)cc1[N+](=O)[O-]	i	i	i	i	74
CC[n+]1c(/C=C2\C=C(C)CC(C)(C)C2)sc2ccccc21	i	nt	i	i	100
O=C(Nc1nc2ccccc2n1CCN1CCOCC1)c1ccc(COc2ccccc2Br)o1	i	i	i	i	55
CCOc1ncccc1C(=O)Nc1cccc(Cl)c1Cl	i	i	i	i	i
O=C(NCCc1ccccc1)C1CCC(CNS(=O)(=O)c2cccc3cccnc23)CC1 (stereo unspecified)	i	i	i	i	nt
CC1CCCCN1CCCNC(=O)c1cc(Br)c(Br)[nH]1 (stereo unspecified)	i	i	i	i	92.7
COc1ccc(-c2cc(CNC(C)=O)on2)cc1	i	nt	i	i	i
CCCCCOc1ccc(Cn2ccnc2)cc1[N+](=O)[O-]	i	i	i	i	i
COc1cnc(-c2ccccn2)nc1Oc1ccc(Cl)c2ccccc12	i	nt	i	i	100
SMILES	MDM2 E3 inh	S1P3 antagonist	S1P4 agonist	S1P4 antag	L major viab
Cc1ccc(C(=O)CC2C(=O)N(c3ccccc3)C(=S)N2c2ccccc2)cc1 (stereo unspecified)	i	i	i	i	58.7
OC(CCCN1CCC(O)(c2ccc(Cl)cc2)CC1)c1ccc(F)cc1 (stereo unspecified)	nt	i	i	i	95.7
COc1ccccc1NS(=O)(=O)c1ccc(O)c(NC(=S)NCC2CCCO2)c1 (stereo unspecified)	i	i	i	i	nt
Cc1nn2c(N3CCN(C(=O)c4ccco4)CC3)cc(C(C)(C)C)nc2c1-c1ccccc1	i	i	i	i	57.0
Cc1cc(Cl)c(OCCCN(C)C)c(Br)c1	i	i	i	i	78.7
CCOc1ccc(NC(=S)N(CCc2c(C)[nH]c3ccc(C)cc23)Cc2ccco2)cc1	nt	i	i	i	73
N#C/C(=C\Nc1ccc2c(c1)OCCO2)c1nc2ccccc2[nH]1	i	i	i	i	i
COc1ccc(/C=C(/C(=O)NCc2ccccc2)c2ccccc2)cc1	nt	i	i	i	92
O=C(OCc1cnc(Cl)s1)c1ccccc1Cl	i	nt	i	i	i
CC1CCN(CCC(=O)N/N=C/c2ccc([N+](=O)[O-])cc2)CC1	i	i	i	i	80.5
Cc1cccc(NCc2ccc(O)c3ncccc23)c1C	i	i	i	i	i
Nc1nc2n(n1)C(c1cccc(Br)c1)CC(c1ccc(F)cc1)N2 (stereo unspecified)	i	i	i	i	93
Cc1cccc(NC(=O)Cn2cnc3ccccc3c2=O)c1C	i	nt	i	i	i
c1ccc2sc(NN=C3CCCCCC3)nc2c1	i	i	i	i	62.7
CCCCOc1ccc(NC(=O)CSc2nnnn2C)cc1	i	i	i	i	i
CCOC(=O)C1(Cc2ccc(Cl)cc2)CCN(C(=O)c2ccoc2)CC1	i	i	i	i	53.1
COc1cc(/C=N/NC(=O)c2ccccc2O)ccc1OC(=O)CC1SC(=O)NC1=O (stereo unspecified)	i	i	i	i	nt
CCC(Sc1nc(N)cc(N)n1)C(=O)O (stereo unspecified)	i	nt	i	i	i
COc1ccccc1OCC(O)Cn1c(=N)n(Cc2ccccc2)c2ccccc21 (stereo unspecified)	i	nt	i	i	100.5
Cc1ccccc1N1C(=O)C(Oc2ccc(Cl)cc2)C1CNC(C)(C)C (stereo unspecified)	i	i	i	i	87
COc1cc2c(cc1OC)CN(C(=O)c1cccc(S(=O)(=O)N(C)C)c1)CC2	i	i	i	i	nt
COc1cc(NS(=O)(=O)c2ccc(Br)cc2)c(OC)cc1NC(=O)c1ccco1	i	i	i	i	91.2
O=C(N/N=C\c1cc(Cl)ccc1O)c1ccc(S(=O)(=O)N2CCCCC2)cc1	i	i	i	i	97.6
CCOC(=O)C1CCN(C2CCN(Cc3nc(-c4ccccc4)no3)CC2)CC1	i	i	i	i	80
O=C(CNS(=O)(=O)c1ccc(Br)s1)Nc1ccc2c(c1)OCCO2	i	i	i	i	i
CCN(CC)CCNc1c2c(c(C#N)c3nc4ccccc4n13)CCCC2	i	nt	i	i	96
COC(=O)C1C/C(=N\NS(=O)(=O)c2ccc(C)cc2)c2ccsc2C1 (stereo unspecified)	i	i	i	i	i
Cc1ccccc1NC(=O)c1cn(-c2ccccc2)nc1-c1ccccc1	i	i	i	i	i
COc1ccc(CC(=O)NNC(=O)CSc2ccc(C)cc2)cc1	i	i	i	i	i
S=C(NCc1ccccc1)NCc1cccc(CNC(=S)NCc2ccccc2)c1	i	i	i	i	84.5

Source: PubChem BioAssay
